This is a sample that favours compounds with a hit; in the whole collection about 3.3% have one here.
rCAG RNA binder – binds r(CAG) RNA repeats; r(CAG) RNA repeat, TO-PRO-1 dye displacement fluorescence; inhibition, % at 3 µM; 1.3% of 370,000 active; AID 651821;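 active means inhibition above the plate cutoff, the mean of all test compounds on that plate plus 3 SD, cut at about 35% in these data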;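 further: 0% = DMSO alone and 100% = 100 µM mitoxantrone as full dye displacement; higher means more dye released from RNA so lower well fluorescence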
TCR CD3 inh – human TCR-CD3 binding inhibition. inhibition, % at 9.4 µM. TAMRA-labeled TCR probe fluorescence, biochemical. AID 651800. 0.37% of 360,000 active; in the data active means inhibition above about 19%;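 further: recombinant mutant TCR 2C K166C tagged with TAMRA read by polarization; 0% = receptor in buffer alone and 100% = receptor with positive control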
ABHD4 inh – ABHD4 (mouse) inhibition, primary FP screen. 0.54% of 370,000 active. AID 720543. inhibition, % at 8.92 µM. purified mABHD4, FP-Rh probe fluorescence polarization;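 active means inhibition exceeding the mean over every tested compound plus 3 SD, cut at about 30% in these data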;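 further: 0% = plate median of compound wells and 100% = S159A mutant with DMSO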
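Assay system: mouse ABHD4 enzyme, wild type / Also added: fluorescent activity-based probe FP-Rh / Doses: single nominal dose of 8.92 µM, 0.89% DMSO final / Timing: 45 min compound pre-incubation plus 60 min probe step, 25 °C / Signal: FP readout, ex 525 nm / em 598 nm / Control set: S159A mutant/DMSO as 100%, compound-well median as 0%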
SIAE primary – inhibitors of human sialic acid acetylesterase SIAE; Q9HAT2; SIAE FP-Rh probe binding, fluorescence polarization; inhibition, % at 9.66 µM; 0.69% of 370,000 active;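 active means inhibition above a cutoff: mean of compounds within the control limits plus 3 SD of those, cut at about 17% in these data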;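 further: 0% = plate median of compound wells and 100% = probe without SIAE protein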
PRMT1 inh – blocks human protein arginine methyltransferase 1; recombinant PRMT1, activity-based probe fluorescence polarization; Q99873; 1.3% of 370,000 active; inhibition, % at 2.79 µM;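 active means inhibition above about 21% made by adding two undisclosed values, limit read from the data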
Target sequence (Q99873 whole entry, looked up): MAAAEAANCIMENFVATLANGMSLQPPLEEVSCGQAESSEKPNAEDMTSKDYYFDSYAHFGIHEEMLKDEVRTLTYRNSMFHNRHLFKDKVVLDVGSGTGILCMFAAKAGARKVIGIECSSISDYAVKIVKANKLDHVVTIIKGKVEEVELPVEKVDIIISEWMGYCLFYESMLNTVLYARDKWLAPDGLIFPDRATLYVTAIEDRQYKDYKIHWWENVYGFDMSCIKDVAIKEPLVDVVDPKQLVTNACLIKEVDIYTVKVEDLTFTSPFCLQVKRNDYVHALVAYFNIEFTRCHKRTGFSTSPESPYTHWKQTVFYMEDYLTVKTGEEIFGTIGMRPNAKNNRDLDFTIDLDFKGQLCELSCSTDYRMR
PRMT1 confirm – confirmation of human PRMT1 inhibitors; shares compounds with PRMT1 inh; recombinant His-PRMT1, activity-based probe fluorescence polarization; inhibition, % at 2.79 µM; 42% of 3,300 active; AID 687036;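 active means mean inhibition across replicates above the hit cutoff derived for the earlier primary screen, cut at about 22% in these data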
ABHD4 confirm – confirmation of mouse ABHD4 inhibitors | shares compounds with ABHD4 inh | AID 720658 | purified mABHD4, FP-Rh probe fluorescence polarization | 55% of 1,800 active | inhibition, % at 8.92 µM;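 active means mean inhibition across replicates above the hit cutoff set in the primary screen, cut at about 30% in these data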;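 further: 0% = wild-type ABHD4 with DMSO and 100% = catalytically dead S159A mutant with DMSO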
The depositor's hits bear a star; x = not tested or not shown; ! = not confirmed by another sample.

SMILES	rCAG RNA binder	TCR CD3 inh	ABHD4 inh	SIAE primary	PRMT1 inh	PRMT1 confirm	others
O=c1[nH]c(=O)n(-c2ccc(Cl)cc2)c(O)c1C=NCCN1CCCCC1	-1	-2	-3	-5	-3	x
CCCN1CCc2cc(O)cc3c2[C@H]1Cc1ccc(O)c(O)c1-3	8	3	69*	14	77*	x	ABHD4 confirm=30*
NP(=O)(OCCCc1ccccc1)c1ccccc1 (configuration not stated)	-3	-3	10	-3	0	x
COc1cc2c3c(c1OC)-c1cc(O)ccc1CC3NCC2 (configuration not stated)	2	9	3	6	-1	x
CCOC(=O)C1SC2(C(F)(F)F)CC1(O)c1c(C)cc(C)nc1O2 (configuration not stated)	-2	2	-7	2	73*	63*
CCN(CC)c1ccc(/C=C2/C(=O)NC(=O)N(CC3CCCO3)C2=O)cc1 (configuration not stated)	-6	-63	2	-38	7	x
Cc1cccc(N2CCc3c2nc2ccccc2c3N)c1	9	-9	8	10	33*!	8
CNC(=O)CSP(=S)(OC)OC	2	-1	-2	12	32*	29*
CN1C(=O)NC(=O)/C(=C/c2ccc(C(=O)O)cc2)C1=O	1	-3	-4	7	31*	6
CC1C(OC(=O)CCC(=O)NC(C)(C)CO)O[C@H]2OC3(C)CC[C@H]4[C@H](C)CCC1C24OO3 (some centres not stated)	-7	4	-3	1	-3	x
C=C1C(=O)OC2CC3(C)OC3C3OC3C3=CC(OC3=O)C12 (configuration not stated)	2	1	-5	6	44*	40*
N#Cc1c(/N=C/C2C(=O)NC(=S)NC2=O)sc2c1CCCC2	3	-16	-14	-41	26*	7
CN(C)[C@@H]1C(=O)C(C(N)=O)=C(O)[C@@]2(O)C(=O)C3=C(O)c4c(O)ccc(Cl)c4[C@@](C)(O)C3C[C@@H]12 (some centres not stated)	33	12	60*	11	27*	8	ABHD4 confirm=25
C[C@H](NC(=O)OCc1ccccc1)[P+](=O)O	3	x	3	7	0	x
Cc1cc(N2CCNC[C@H]2C)ccc1N1CC[C@@H](O)C1	4	-2	25	9	51*	8
O=C1NC(=O)N(c2ccccc2)C(=O)/C1=C\C=C\c1ccccc1	27	-8	0	-6	7	x
C=C1[C@H]2CC[C@H]3[C@]4(C)C[C@H](O[C@@H]5OC(CO)[C@@H](OSOOO)[C@H](OS(=O)(=O)O)[C@H]5OC(=O)CC(C)C)C[C@@H](C(=O)O)[C@H]4CC[C@]3(C2)[C@H]1O (some centres not stated)	14	4	-12	-6	-3	x
O=c1[nH]sc2cc(F)ccc12	0	5	10	7	73*	69*
COc1cc(N2CCOCC2)ccc1/C=C1\C(=O)NC(=O)N(C2CCCCC2)C1=O	5	-69	-83	-10	26*	7
CC(C)CCOP(N)(=O)Oc1ccccc1 (configuration not stated)	-5	2	4	4	-3	x
COc1ccc(/C=C2\C(=O)NC(=O)N(CCC3=CCCCC3)C2=O)c(OC)c1	22	-4	9	5	8	x
Cc1cc(C(=O)N=Nc2c(O)n(C)c3ccccc23)c(C)o1	3	-8	0	-5	-1	x
O=C(OCC(=O)c1ccc([N+](=O)[O-])cc1)/C(=C/c1ccc(Cl)cc1)NC(=O)c1ccccc1	13	-9	6	5	46*	3
COc1ccc(-n2c(=S)[nH]c3ccc(C)cc3c2=O)cc1	4	4	32*	2	1	x	ABHD4 confirm=25
O=C1c2cccc(N3CCNCC3)c2C2CCCCN12 (configuration not stated)	6	5	8	-1	-1	x
SMILES	rCAG RNA binder	TCR CD3 inh	ABHD4 inh	SIAE primary	PRMT1 inh	PRMT1 confirm	others
C=CCn1c(C)c(C=C2C(=O)NC(=O)NC2=O)c2ccccc21	-3	-2	2	4	3	x
CN1C(=O)NC(=O)/C(=C/c2ccc([N+](=O)[O-])s2)C1=O	19	-13	-7	-7	31*	58*
Nc1ccc(Sc2ccc(N)cc2)cc1	4	6	3	7	5	x
O=c1cccc2n1CC1CC2CN(CC(O)CN2CC3CC(C2)c2cccc(=O)n2C3)C1 (configuration not stated)	4	5	6	3	-2	x
Cc1cccc(N2C(=O)NC(=O)/C(=C\c3cc(C)n(-c4sc5c(c4C#N)CCCC5)c3C)C2=O)c1C	8	10	0	-25	2	x
C=CC1C[N+]2(C)CCC1CC2C(O)c1ccnc2ccccc12 (configuration not stated)	-2	0	-6	2	-5	x
COC(=O)N(c1ccccc1)P1(=S)OCCO1	-3	0	-2	4	30*	44*
COC(=O)COc1ccc(/C=C2\C(=O)NC(=S)N(c3ccc(C)cc3)C2=O)cc1OC	22	-6	5	-2	32*	27*
CC(C)Nc1ccc(Nc2ccccc2)cc1	7	-3	43*	12	25*	70*	ABHD4 confirm=34*
CN1CCc2cc(O)cc3c2[C@H]1Cc1ccc(O)c(O)c1-3	2	17	57*	12	79*	x	ABHD4 confirm=18
Cc1ccc(OP2(=O)Nc3cc(C)c(C)cc3S2)cc1 (configuration not stated)	8	3	8	15	67*	60*
Cc1cccc(N2C(=O)NC(=O)/C(=C/c3cc4c(cc3[N+](=O)[O-])OCO4)C2=O)c1	21	3	39*	11	28*	55*	ABHD4 confirm=13
CC1C2Cc3ccc(O)cc3C1(C)CCN2CC1CC1 (configuration not stated)	3	2	4	0	-4	x
O=C1C2CC=CCC2C(=O)N1SC(Cl)(Cl)Cl (configuration not stated)	5	-5	3	-1	75*	87*
Cc1cc(/C=C2/C(=O)NC(=O)N(Cc3ccco3)C2=O)c(C)n1-c1ccccc1O	17	7	-5	-18	9	x
CC(Cc1ccc(O)cc1)NCC(O)c1ccc(O)c(O)c1 (configuration not stated)	30	8	53*	9	25*	11	ABHD4 confirm=60*
Cc1cc(O)c2c(c1)C(=O)[C@@]13C(=C2O)C(=O)[C@H]2C(O)[C@@H]1[C@H]1C(O)[C@@H]3C(=O)C3=C(O)c4c(O)cc(C)cc4C(=O)[C@@]312 (some centres not stated)	1	x	13	0	-5	x
CN(C)C(=S)SSC(=S)N(C)C	1	5	2	0	87*	102*
COc1ccc(N2C(=O)/C(=C/c3ccc(OC)c(OC)c3)C(=O)NC2=S)cc1	22	-4	4	-3	41*	49*
